SMILES strings stand for the structures. Calls of active or inactive are those of the source. The rule behind the calls is not given here.

The text below walks through data of ChEMBL document CHEMBL1142952, “Design, synthesis, and activity of 2-imidazol-1-ylpyrimidine derived inducible nitric oxide synthase dimerization inhibitors” (J Med Chem, 2007).

In assay [1] the target is Nitric oxide synthase, inducible (Homo sapiens, UniProt P35228). Kind of assay: Inhibition of cytokine-induced iNOS expressed in human A172 cells assessed as inhibition of NO formation. The format is cell-based, A 172.
For assay [2], the system named is BSC-1. Kind of assay: Selectivity ratio, IC50 for bcNOS/IC50 for iNOS using vaccinia virus-induced system in BSC1 cells. The format is cell-based. To be noted: Homo sapiens. The method in brief: (§1)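 For each compound, the IC50 against bcNOS (b/i) or ecNOS (e/i) is divided by the iNOS IC50 from the same BSC-1 vaccinia system.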
A short description of assay [3]: Inhibition of vaccinia virus system-induced human NOS expressed in BSC1 cells. To be noted: bsc-1. The format is cell-based.
In assay [4] the target is Nitric oxide synthase, inducible (Rattus norvegicus) (UniProt Q06518). Kind of assay: Activity against rat cerebellum iNOS upto 1 uM.
Assay [5] has as its system BSC-1. Kind of assay: Selectivity ratio, IC50 for ecNOS/IC50 for iNOS using vaccinia virus-induced system in BSC1 cells. The format is cell-based. To be noted: Homo sapiens. The method in brief:
as §1

Nitric oxide synthase, inducible (Rattus norvegicus), sequence (Q06518 whole entry): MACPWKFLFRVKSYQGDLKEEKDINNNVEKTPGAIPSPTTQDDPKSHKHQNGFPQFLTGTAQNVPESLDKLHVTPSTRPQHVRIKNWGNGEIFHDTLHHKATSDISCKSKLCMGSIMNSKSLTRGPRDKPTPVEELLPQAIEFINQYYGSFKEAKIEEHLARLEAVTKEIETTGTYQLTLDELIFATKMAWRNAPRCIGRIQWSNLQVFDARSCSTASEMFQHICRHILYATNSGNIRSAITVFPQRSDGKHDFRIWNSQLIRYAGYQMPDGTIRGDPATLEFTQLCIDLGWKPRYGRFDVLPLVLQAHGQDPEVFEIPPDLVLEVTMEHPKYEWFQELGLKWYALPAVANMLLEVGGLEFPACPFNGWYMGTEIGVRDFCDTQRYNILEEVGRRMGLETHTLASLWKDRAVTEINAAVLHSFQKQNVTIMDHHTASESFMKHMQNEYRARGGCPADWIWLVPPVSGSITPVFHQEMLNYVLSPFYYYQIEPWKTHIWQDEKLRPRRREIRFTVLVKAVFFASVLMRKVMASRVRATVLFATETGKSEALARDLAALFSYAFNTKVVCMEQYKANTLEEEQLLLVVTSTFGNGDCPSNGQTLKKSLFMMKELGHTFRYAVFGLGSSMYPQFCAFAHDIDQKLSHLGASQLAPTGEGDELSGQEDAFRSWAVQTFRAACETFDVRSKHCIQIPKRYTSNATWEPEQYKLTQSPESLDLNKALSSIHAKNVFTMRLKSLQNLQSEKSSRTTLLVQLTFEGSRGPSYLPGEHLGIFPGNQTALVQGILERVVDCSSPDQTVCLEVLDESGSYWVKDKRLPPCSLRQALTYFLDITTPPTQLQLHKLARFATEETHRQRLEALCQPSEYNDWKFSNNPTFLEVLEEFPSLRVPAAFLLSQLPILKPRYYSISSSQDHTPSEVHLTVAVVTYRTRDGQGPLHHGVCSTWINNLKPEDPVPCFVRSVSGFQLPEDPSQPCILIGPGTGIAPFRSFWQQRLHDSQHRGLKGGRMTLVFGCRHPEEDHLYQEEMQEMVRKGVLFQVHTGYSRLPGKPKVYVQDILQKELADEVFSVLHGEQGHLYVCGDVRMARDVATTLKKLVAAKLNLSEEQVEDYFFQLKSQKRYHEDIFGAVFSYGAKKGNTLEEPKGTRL
Nitric oxide synthase, inducible, sequence (P35228 whole entry): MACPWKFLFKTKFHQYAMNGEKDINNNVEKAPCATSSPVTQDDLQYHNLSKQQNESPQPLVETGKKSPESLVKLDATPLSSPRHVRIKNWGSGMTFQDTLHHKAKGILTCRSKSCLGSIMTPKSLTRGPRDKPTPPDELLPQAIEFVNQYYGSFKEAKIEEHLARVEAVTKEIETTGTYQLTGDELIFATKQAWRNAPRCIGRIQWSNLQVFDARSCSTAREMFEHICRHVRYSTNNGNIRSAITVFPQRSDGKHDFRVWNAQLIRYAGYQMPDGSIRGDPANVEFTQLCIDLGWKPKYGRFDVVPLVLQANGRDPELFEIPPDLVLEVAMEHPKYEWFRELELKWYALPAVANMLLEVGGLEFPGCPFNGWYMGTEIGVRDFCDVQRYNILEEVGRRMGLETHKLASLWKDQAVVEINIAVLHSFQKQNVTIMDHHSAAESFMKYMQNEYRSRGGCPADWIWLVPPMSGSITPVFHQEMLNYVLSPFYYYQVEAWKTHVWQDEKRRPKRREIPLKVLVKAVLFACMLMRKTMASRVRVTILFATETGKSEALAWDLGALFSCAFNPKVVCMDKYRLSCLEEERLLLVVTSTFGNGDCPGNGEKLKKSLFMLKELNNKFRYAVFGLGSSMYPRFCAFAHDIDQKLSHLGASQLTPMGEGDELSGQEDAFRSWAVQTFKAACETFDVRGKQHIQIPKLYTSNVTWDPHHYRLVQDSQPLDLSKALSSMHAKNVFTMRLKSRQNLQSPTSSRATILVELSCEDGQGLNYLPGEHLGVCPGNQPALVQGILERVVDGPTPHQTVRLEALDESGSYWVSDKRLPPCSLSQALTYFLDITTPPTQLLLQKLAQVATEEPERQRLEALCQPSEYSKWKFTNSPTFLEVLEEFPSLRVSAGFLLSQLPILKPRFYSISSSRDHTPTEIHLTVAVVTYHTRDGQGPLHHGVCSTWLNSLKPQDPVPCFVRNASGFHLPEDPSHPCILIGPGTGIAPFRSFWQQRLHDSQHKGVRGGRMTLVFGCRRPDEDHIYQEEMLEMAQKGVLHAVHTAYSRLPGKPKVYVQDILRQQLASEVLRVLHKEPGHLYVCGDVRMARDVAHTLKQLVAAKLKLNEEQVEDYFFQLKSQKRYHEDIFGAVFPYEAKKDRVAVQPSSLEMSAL

For orientation: IC50 means the concentration at which inhibition is half-maximal. As for `O=C(CC1CCCCN1c1nccc(-n2ccnc2)n1)NCc1ccc2c(c1)OCO2` (stereo not given), the concentration for half-maximal inhibition (IC50) in assay [1] came to 52 nM; in assay [3], 220 nM. In addition, the figures for the Ratio IC50 with BSC-1 [2] and with BSC-1 [5] were 6 and more than 500, respectively. The result in assay [4] was inactive.

In the case of `O=C(CC1CCCCN1c1ccnc(-n2ccnc2)n1)NCc1ccc(F)cc1` (stereo not given), the values for the IC50 in assay [1] and in assay [3] were 3 nM and 210 nM, respectively. Also, the Ratio IC50 was found to be 5 in the assay with BSC-1 [2] and 490 in the assay with BSC-1 [5]. Moreover, the outcome in assay [4] was inactive.

On to `O=C(CC1CNCCN1c1ccnc(-n2ccnc2)n1)NCc1ccc2c(c1)OCO2` (stereo not given), for which the values for the IC50 in assay [1] and in assay [3] were 0.55 nM and 70 nM, respectively. Further, the Ratio IC50 in the assay with BSC-1 [2] is 7; in the assay with BSC-1 [5] it was 1200. Further, the outcome in assay [4] was inactive.

Turning to `COc1ccc(CCNC(=O)CC2CCCCN2c2ccnc(-n3ccnc3)n2)cc1` (stereo not given), the results for the half-inhibitory concentration (IC50) in assay [1] and in assay [3] were 3.5 nM and 42 nM, respectively. Also, the Ratio IC50 with BSC-1 [2] is 8; in the assay on BSC-1 [5] it was more than 1000. Also, in assay [4], the result was inactive.

For `Cc1cc(N2CCN(Cc3ccccc3)C(CC(=O)NCc3ccc4c(c3)OCO4)C2)nc(-n2ccnc2)n1` (stereo not given), the 50% inhibitory concentration (IC50) in assay [1] was 25 nM; in assay [3] it was 160 nM. Further, the Ratio IC50 with BSC-1 [2] turned out to be 130; with BSC-1 [5], 350. Moreover, in assay [4], the result was inactive.

As for `O=C(CC1CCCCN1c1ccnc(-n2ccnc2)n1)NCc1ccco1` (stereo not given), the IC50 in assay [1] was determined as 63 nM; in assay [3], 260 nM. Further, the Ratio IC50 worked out at 13 with BSC-1 [2] and 140 in the assay with BSC-1 [5]. For the same molecule, the result in assay [4] was inactive.

Consider `CNC(=O)N1CCN(c2ccnc(-n3ccnc3)n2)C(CC(=O)NCc2ccc3c(c2)OCO3)C1` (stereo not given), for which the IC50 was 1 nM in assay [1] and 450 nM in assay [3]. Also, the Ratio IC50 is 4 in the assay on BSC-1 [2] and more than 250 in the assay on BSC-1 [5]. For the same molecule, the outcome in assay [4] was inactive.

Take `O=C(CC1CN(S(=O)(=O)c2ccccc2)CCN1c1ccnc(-n2ccnc2)n1)NCc1ccc2c(c1)OCO2` (stereo not given): the IC50 amounted to 2.7 nM in assay [1] and 34 nM in assay [3]. The Ratio IC50 in the assay on BSC-1 [2] worked out at 9; in the assay with BSC-1 [5], 1100. Moreover, the outcome in assay [4] was inactive.

As for `O=C(CC1CN(C(=O)c2ccco2)CCN1c1ccnc(-n2ccnc2)n1)NCc1ccc2c(c1)OCO2` (stereo not given), the IC50 in assay [1] came to 0.67 nM; in assay [3] it was 48 nM. In addition, the values for the Ratio IC50 in the assay on BSC-1 [2] and in the assay on BSC-1 [5] were 6 and 1000, respectively. For the same molecule, in assay [4], the result was inactive.

For `COc1ccc(CCNC(=O)CC2CCCCN2c2ccnc(-n3ccnc3)n2)cc1OC` (stereo not given), the values for the half-inhibitory concentration (IC50) in assay [1] and in assay [3] were 12 nM and 680 nM, respectively. Also, the Ratio IC50 in the assay with BSC-1 [2] came to 1; with BSC-1 [5], 120. The result in assay [4] was inactive.

As to `O=C(CC1CN(C(=O)COCc2ccccc2)CCN1c1ccnc(-n2ccnc2)n1)NCc1ccc2c(c1)OCO2` (stereo not given), the IC50 in assay [1] came to 0.5 nM; in assay [3], 28 nM. Further, the Ratio IC50 in the assay on BSC-1 [2] worked out at 11; with BSC-1 [5], 1220. Moreover, the outcome in assay [4] was inactive.

As to `CC(=O)N1CCN(c2ccnc(-n3ccnc3)n2)C(CC(=O)NCc2ccc3c(c2)OCO3)C1` (stereo not given), the values for the 50% inhibitory concentration (IC50) in assay [1] and in assay [3] were 1 nM and 320 nM, respectively. The figures for the Ratio IC50 in the assay on BSC-1 [2] and in the assay with BSC-1 [5] were 3 and more than 10, respectively. In addition, in assay [4], the result was inactive.

For the molecule `O=C(CC1CCCCN1c1cc(-c2ccccc2)nc(-n2ccnc2)n1)NCc1ccc2c(c1)OCO2` (stereo not given), the IC50 was 67 nM in assay [1] and 450 nM in assay [3]. The Ratio IC50 in the assay on BSC-1 [2] worked out at 4; in the assay with BSC-1 [5] it was 36. Also, the result in assay [4] was inactive.

Turning to `Cc1cc(N2CCN(C)C(CC(=O)NCc3ccc4c(c3)OCO4)C2)nc(-n2ccnc2)n1` (stereo not given), the values for the concentration for half-maximal inhibition (IC50) in assay [1] and in assay [3] were 12 nM and 340 nM, respectively. Besides, the Ratio IC50 is 72 in the assay on BSC-1 [2] and more than 350 in the assay on BSC-1 [5]. In assay [4], the outcome was inactive.
